# Source: ChEMBL document CHEMBL3091462 (J Nat Prod, 2013)
# Active and inactive are the calls of the source. No cut-off for these calls is given here.
# Tests used:
# HCT-116 [1] = assay: Antitumor activity against human HCT116 cells xenografted in BALB/c-nude mouse assessed as reduction of tumor volume at 100 mg/kg, po administered every other day from day 2 to 21; type: functional, organism-based; set-up: dose 100 mg/kg
# Outline: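 Male BALB/c-nude mice; 2 × 10^6 tumour cells in 0.2 mL PBS injected intradermally into the flank on day 0, n = 10 per group. Oral dosing every other day for 3 weeks, starting 2 days after inoculation. Caliper tumour volume = (width)2 × length/2, measured periodically. Tumours excised and weighed at day 21. Means ± SE.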
# SW-620 [2] = assay: Induction of apoptosis in human SW620 cells expressing p21 siRNA assessed as change in cell morphology at 10 uM after 24 hrs by phase-contrast microscopic analysis; type: functional, cell-based
# Outline: (§1)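 Cells plated at 5 × 10^4 per well and transfected with 100 nM scrambled or p21 siRNA in OPTI-MEM for 4 h. Complete RPMI medium was added and cells grown a further 24 h, then exposed to 10 μM for 24 h. Viability measured by direct count after trypan blue staining. Morphology viewed by phase-contrast at 200×. Means ± SD, three experiments in triplicate.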
# HCT-116 [3] = assay: Induction of apoptosis in human HCT116 cells expressing p21 siRNA assessed as change in cell morphology at 10 uM after 24 hrs by phase-contrast microscopic analysis; type: functional, cell-based; outline: as §1
# SW-620 [4] = assay: Induction of apoptosis in human SW620 cells assessed as reduction of Bcl-2 protein expression at 0.5 to 10 uM after 24 hrs by immunoblotting; type: functional, cell-based
# Outline: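 HCT-116 or SW-620 cells treated with 0–10 μM for 24 h, lysed, and run on 15% SDS-PAGE immunoblots. Probed for Bcl-2 (1:1000), Bax (1:500), caspase-9/-3 and their cleaved forms (1:1000), and β-actin (1:1000). Bands quantified by densitometry; means ± SD of three experiments in duplicate.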
# SW-620 [5] = assay: Induction of apoptosis in human SW620 cells at 5 uM after 48 hrs using Annexin V-FITC and propidium iodide staining by flow cytometry (reference value: 3.8 +/- 2.1%); type: functional
# Outline: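 Subconfluent cells in RPMI 1640 + 10% FBS treated with 0–10 μM for 48 h. Harvested cells incubated 10 min with FITC-annexin V/PI, then analysed by flow cytometry (488/525 nm for annexin V-FITC, 488/675 nm for PI). Reported as % apoptotic cells, means ± SD of three experiments in triplicate.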
# SW-620 [6] = assay: Effect on p57 expression in p53 deficient human SW620 cells at 0.5 to 10 uM after 24 hrs by immunoblotting; type: functional, cell-based
# HCT-116 [7] = assay: Increase of p21 expression in human HCT116 cells at 0.1 to 10 uM after 24 hrs by immunoblotting; type: functional, cell-based
# Outline: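 HCT-116 or SW-620 cells treated with 0–10 μM for 24 h. Lysates probed for p21 by SDS-PAGE immunoblotting with ECL detection; β-actin as loading control.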
# HCT-116 [8] = assay: Decrease of cyclin E expression in human HCT116 cells after 24 hrs by immunoblotting; type: functional, cell-based
# Outline: (§2)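 HCT-116 or SW-620 cells exposed to 0–10 μM for 24 h. Cells lysed in Tris/NaCl/EDTA/1% Triton X-100 buffer with protease and phosphatase inhibitors at 4 °C, protein measured by BCA. Lysates run on 10–12.5% SDS-PAGE and immunoblotted, ECL detection. Cdk2, cyclin A and cyclin E antibodies used at 1:500; β-actin as loading control.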
# HCT-116 [9] = assay: Decrease of cyclin A expression in human HCT116 cells after 24 hrs by immunoblotting; type: functional, cell-based; outline: as §2
# SW-620 [10] = assay: Cell cycle arrest in human SW620 cells assessed as accumulation at G0/G1 phase at 0.5 uM after 48 hrs using propidium iodide staining by flow cytometry (reference value: 47.8 +/- 1.2%); type: functional
# SW-620 [11] = assay: Cell cycle arrest in human SW620 cells assessed as accumulation at G0/G1 phase at 1 uM after 48 hrs using propidium iodide staining by flow cytometry (reference value: 47.8 +/- 1.2%); type: functional
# SW-620 [12] = assay: Cell cycle arrest in human SW620 cells assessed as accumulation at G0/G1 phase at 2 uM after 48 hrs using propidium iodide staining by flow cytometry (reference value: 47.8 +/- 1.2%); type: functional
# SW-620 [13] = assay: Cell cycle arrest in human SW620 cells assessed as accumulation at S phase at 2 uM after 48 hrs using propidium iodide staining by flow cytometry (reference value: 43.1 +/- 1%); type: functional
# SW-620 [14] = assay: Cell cycle arrest in human SW620 cells assessed as accumulation at G2/M phase at 2 uM after 48 hrs using propidium iodide staining by flow cytometry (reference value: 9.1 +/- 0.3%); type: functional
# SW-620 [15] = assay: Cell cycle arrest in human SW620 cells assessed as accumulation at G0/G1 phase at 10 uM after 48 hrs using propidium iodide staining by flow cytometry (reference value: 47.8 +/- 1.2%); type: functional
# SW-620 [16] = assay: Cell cycle arrest in human SW620 cells assessed as accumulation at S phase at 10 uM after 48 hrs using propidium iodide staining by flow cytometry (reference value: 43.1 +/- 1%); type: functional
# HCT-116 [17] = assay: Cell cycle arrest in human HCT116 cells assessed as accumulation at G2/M phase at 10 uM after 48 hrs using propidium iodide staining by flow cytometry (reference value: 7.1 +/- 0.3%); type: functional
# HCT-116 [18] = assay: Cell cycle arrest in human HCT116 cells assessed as accumulation at S phase at 10 uM after 48 hrs using propidium iodide staining by flow cytometry (reference value: 36.3 +/- 1.7%); type: functional
# HCT-116 [19] = assay: Cell cycle arrest in human HCT116 cells assessed as accumulation at G0/G1 phase at 10 uM after 48 hrs using propidium iodide staining by flow cytometry (reference value: 56.7 +/- 1.9%); type: functional
# HCT-116 [20] = assay: Cell cycle arrest in human HCT116 cells assessed as accumulation at G0/G1 phase at 1 uM after 48 hrs using propidium iodide staining by flow cytometry (reference value: 56.7 +/- 1.9%); type: functional
# HCT-116 [21] = assay: Cell cycle arrest in human HCT116 cells assessed as accumulation at G2/M phase at 0.5 uM after 48 hrs using propidium iodide staining by flow cytometry (reference value: 7.1 +/- 0.3%); type: functional
# HCT-116 [22] = assay: Cell cycle arrest in human HCT116 cells assessed as accumulation at S phase at 0.1 uM after 48 hrs using propidium iodide staining by flow cytometry (reference value: 36.3 +/- 1.7%); type: functional
# SW-620 [23] = assay: Cytotoxicity against human SW620 cells assessed as cell viability at 0.1 to 2 uM after 24 to 72 hrs; type: functional, cell-based
# Outline: (§3)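 Cells seeded at 10^5 per well in RPMI 1640/10% FBS at 37 °C. Subconfluent cells exposed to 0, 0.1, 0.5, 1, 2, 5 or 10 μM for 48 h, or to 10 μM for 24, 48 and 72 h; ethanol vehicle, at most 0.01% v/v final. Cells trypsinized and counted by hemocytometer. Viability as % of control, means ± SD, three experiments in triplicate.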
# HCT-116 [24] = assay: Cytotoxicity against human HCT116 cells at 0.1 to 10 uM; type: functional, cell-based; details: TDE = time-dependent effect; outline: as §3
# SW-620 [25] = assay: Cytotoxicity against human SW620 cells after 24 to 72 hrs; type: functional, cell-based; outline: as §3
# SW-620 [26] = assay: Cytotoxicity against human SW620 cells assessed as cell viability at 10 uM after 48 to 72 hrs; type: functional, cell-based; outline: as §3
smiles,measurement,setting,value
CC(C)c1cccc(=O)c(O)c1 [HINOKITIOL],Activity,HCT-116 [1],Active
same,Activity,SW-620 [2],inactive
same,Activity,HCT-116 [3],inactive
same,Activity,SW-620 [4],Active
same,Activity,SW-620 [5],53.1%
same,Activity,SW-620 [6],inactive
same,Activity,HCT-116 [7],Active
same,Activity,HCT-116 [8],Dose-dependent effect
same,Activity,HCT-116 [9],Dose-dependent effect
same,Activity,SW-620 [10],48.3%
same,Activity,SW-620 [11],45.6%
same,Activity,SW-620 [12],43.1%
same,Activity,SW-620 [13],52.4%
same,Activity,SW-620 [14],4.5%
same,Activity,SW-620 [15],11.5%
same,Activity,SW-620 [16],87%
same,Activity,HCT-116 [17],7.4%
same,Activity,HCT-116 [18],53.8%
same,Activity,HCT-116 [19],38.8%
same,Activity,HCT-116 [20],55.1%
same,Activity,HCT-116 [21],8%
same,Activity,HCT-116 [22],34.4%
same,Activity,SW-620 [23],Active
same,Activity,HCT-116 [24],tde
same,IC50,SW-620 [25],4.4 µM
same,growth inhibition (GI),SW-620 [25],Dose-dependent effect
same,Activity,SW-620 [26],Active
